According to ChEMBL document CHEMBL3124893 (J Med Chem, 2014):

Tests used:
Adenosine receptor A3 [1] = molecular target: T1, Adenosine receptor A3 (Rattus norvegicus, UniProt P28647); assay: Displacement of [125I]-I-AB-MECA from rat adenosine A3 receptor expressed in RBL-2H3 cells after 60 mins by gamma counting analysis; format: cell-based
T1 sequence (P28647 whole entry): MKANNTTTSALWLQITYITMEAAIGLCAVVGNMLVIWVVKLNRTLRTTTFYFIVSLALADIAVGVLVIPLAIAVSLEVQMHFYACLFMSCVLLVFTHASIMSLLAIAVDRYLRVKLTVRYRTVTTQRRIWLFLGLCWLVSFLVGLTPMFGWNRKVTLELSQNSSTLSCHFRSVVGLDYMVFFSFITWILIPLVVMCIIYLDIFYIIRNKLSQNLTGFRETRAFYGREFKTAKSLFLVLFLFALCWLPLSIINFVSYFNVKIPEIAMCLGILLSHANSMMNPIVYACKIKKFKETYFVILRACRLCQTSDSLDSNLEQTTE

[2] = molecular target: T2, Adenosine receptor A1 (Homo sapiens) (UniProt P30542); assay: Displacement of [3H]-R-PIA from recombinant human adenosine A1 receptor expressed in CHO cells at 10 uM after 60 mins by scintillation counting analysis relative to control; format: cell-based
T2 sequence (whole entry): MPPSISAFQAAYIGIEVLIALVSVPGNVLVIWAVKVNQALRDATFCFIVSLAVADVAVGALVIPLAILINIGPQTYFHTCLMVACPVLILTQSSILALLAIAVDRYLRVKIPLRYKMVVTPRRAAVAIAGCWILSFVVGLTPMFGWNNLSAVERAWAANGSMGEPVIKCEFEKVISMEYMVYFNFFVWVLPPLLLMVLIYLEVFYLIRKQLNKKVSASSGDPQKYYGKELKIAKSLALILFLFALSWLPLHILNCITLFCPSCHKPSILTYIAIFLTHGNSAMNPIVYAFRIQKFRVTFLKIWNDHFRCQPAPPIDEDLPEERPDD

Adenosine receptor A3 [3] = molecular target: T3, Adenosine receptor A3 (Homo sapiens, UniProt P0DMS8); assay: Displacement of [125I]-I-AB-MECA from recombinant human adenosine A3 receptor expressed in CHO cells after 60 mins by gamma counting analysis; format: cell-based
T3 sequence (P0DMS8 whole entry): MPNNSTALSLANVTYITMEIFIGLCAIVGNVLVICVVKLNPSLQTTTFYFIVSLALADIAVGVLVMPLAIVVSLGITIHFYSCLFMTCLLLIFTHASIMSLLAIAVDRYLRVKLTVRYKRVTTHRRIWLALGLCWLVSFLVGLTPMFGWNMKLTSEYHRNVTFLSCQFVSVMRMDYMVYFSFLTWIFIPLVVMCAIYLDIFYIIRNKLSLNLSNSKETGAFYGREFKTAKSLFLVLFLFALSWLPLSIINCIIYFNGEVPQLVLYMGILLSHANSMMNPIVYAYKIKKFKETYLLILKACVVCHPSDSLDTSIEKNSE

Adenosine receptor A2a [4] = molecular target: T4, Adenosine receptor A2a (Homo sapiens, UniProt P29274); assay: Displacement of [3H]-CGS21680 from human adenosine A2A receptor expressed in HEK293 cells after 60 mins by scintillation counting analysis; format: cell-based
T4 sequence (P29274 whole entry): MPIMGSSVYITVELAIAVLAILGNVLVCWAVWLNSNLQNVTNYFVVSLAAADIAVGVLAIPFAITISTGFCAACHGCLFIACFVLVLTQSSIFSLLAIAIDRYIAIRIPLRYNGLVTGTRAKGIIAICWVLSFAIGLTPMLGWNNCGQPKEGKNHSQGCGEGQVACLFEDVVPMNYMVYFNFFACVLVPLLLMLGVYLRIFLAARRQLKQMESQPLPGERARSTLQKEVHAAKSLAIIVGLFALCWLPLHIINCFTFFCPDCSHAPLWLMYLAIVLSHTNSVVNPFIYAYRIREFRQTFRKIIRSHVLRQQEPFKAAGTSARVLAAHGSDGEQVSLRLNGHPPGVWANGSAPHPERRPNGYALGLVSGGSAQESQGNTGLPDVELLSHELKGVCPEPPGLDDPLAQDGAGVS
Summary of the method: (§1)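 HEK-293 hA2AAR membranes (20 μg) incubated 60 min at 25 °C with 15 nM [3H]CGS21680 and increasing ligand concentrations in 50 mM Tris·HCl pH 7.4, 10 mM MgCl2. Nonspecific binding defined with 10 μM NECA. GF/B filtration, scintillation counting. Ki by Cheng–Prusoff. For weak binders, percent inhibition measured at 10 μM, 3–5 duplicate determinations.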

[5] = Antifibrotic activity in C57BL6/J mouse Prox24 cells assessed as inhibition of TGF-beta1-induced COL1A1 mRNA expression incubated for 1 hr followed by TGF-beta1 challenge measured after 6 hrs by real-time PCR analysis; format: functional
Summary of the method: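 mProx24 immortalized proximal tubular cells from C57BL6/J mouse kidneys in DMEM, 10% FCS, 37 °C, 5% CO2. Growth-arrested 24 h in 0.15% FCS. Pretreated 1 h with compound in DMEM/0.15% FCS (DMSO stocks 50, 20, 10, 1 mM), then human TGF-β1 5 ng/mL for 6 h. COL1A1 mRNA expressed relative to TGF-β1 alone (1.0). Mean ± SE of three experiments.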

[6] = molecular target: T5, Adenosine receptor A3 (Homo sapiens) (UniProt P0DMS8); assay: Antagonist activity at recombinant human adenosine A3 receptor expressed in CHO cells assessed as forskolin-induced intracellular cAMP production preincubated for 45 mins followed by forskolin challenge measured after 15 mins by liquid scintillation counting analysis in presence of rolipram and adenosine deaminase relative to NECA; format: functional, cell-based; design: scale not given: the % may be the effect or the level left
T5 sequence (whole entry): T3 sequence (P0DMS8 whole entry)
Summary of the method: (§2)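 CHO cells stably expressing hA3AR, plated 24 h, washed in DMEM/50 mM HEPES pH 7.4, treated with agonists and/or test compounds plus rolipram 10 μM and adenosine deaminase 3 U/mL. Forskolin 10 μM added after 45 min, incubation continued 15 min. Lysed in 0.1 M HCl. cAMP quantified by [3H]cAMP (2 nM)–PKA competitive binding, GF/C filtration, scintillation counting. Expressed relative to NECA full agonist (100%). Curves from three determinations.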

Adenosine receptor A2a [7] = molecular target: T4, Adenosine receptor A2a; assay: Displacement of [3H]-CGS21680 from human adenosine A2A receptor expressed in HEK293 cells at 10 uM after 60 mins by scintillation counting analysis relative to control; format: cell-based; summary of the method: as §1
Adenosine receptor A1 = molecular target: T6, Adenosine receptor A1 (Homo sapiens, UniProt P30542); assay: Displacement of [3H]-R-PIA from recombinant human adenosine A1 receptor expressed in CHO cells after 60 mins by scintillation counting analysis; format: cell-based
T6 sequence (P30542 whole entry): T2 sequence (whole entry)

Adenosine receptor A3 [8] = molecular target: T3, Adenosine receptor A3; assay: (§3) Partial agonist activity at recombinant human adenosine A3 receptor expressed in CHO cells assessed as […] of forskolin-induced intracellular cAMP production preincubated for 45 mins followed by forskolin challenge measured after 15 mins by liquid scintillation counting analysis in presence of rolipram and adenosine deaminase; format: functional, cell-based; summary of the method: as §2
[9] = molecular target: T7, Adenosine receptor A2b (Homo sapiens) (UniProt P29275); assay: Agonist activity at recombinant human adenosine A2B receptor expressed in CHO cells assessed as activation of intracellular cAMP production at 10 uM in presence of rolipram and adenosine deaminase relative to NECA; format: functional, cell-based
T7 sequence (whole entry): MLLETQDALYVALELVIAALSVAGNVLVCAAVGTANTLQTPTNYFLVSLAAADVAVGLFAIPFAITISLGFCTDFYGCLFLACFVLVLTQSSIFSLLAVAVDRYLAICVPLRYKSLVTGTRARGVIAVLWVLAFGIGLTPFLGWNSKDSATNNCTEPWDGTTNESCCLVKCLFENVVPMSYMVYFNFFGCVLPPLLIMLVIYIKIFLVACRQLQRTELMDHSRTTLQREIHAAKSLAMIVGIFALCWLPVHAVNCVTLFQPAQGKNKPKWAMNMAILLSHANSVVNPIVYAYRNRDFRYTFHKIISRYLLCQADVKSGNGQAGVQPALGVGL
Summary of the method: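 CHO cells stably expressing hA2BAR, plated 24 h, washed in DMEM with 50 mM HEPES pH 7.4, then exposed to compounds with rolipram 10 μM and adenosine deaminase 3 U/mL (no forskolin). Lysed in 0.1 M ice-cold HCl. cAMP measured by competitive binding of [3H]cAMP (2 nM) to protein kinase A against a 0–16 pmol standard curve, filtration, scintillation counting.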

[10] = molecular target: T5, Adenosine receptor A3 (Homo sapiens); assay: as §3, with “production at 10 uM” for “production”, “deaminase relative to NECA” for “deaminase”; format: functional, cell-based; summary of the method: as §2

SMILES | Ki (Adenosine receptor A3 [1]) [µM] | inhibition [2] [%] | Ki (Adenosine receptor A3 [3]) [µM] | Ki (Adenosine receptor A2a [4]) [µM] | IC50 [5] [µM] | Activity [6] [%] | inhibition (Adenosine receptor A2a [7]) [%] | Ki (Adenosine receptor A1) [µM] | EC50 (Adenosine receptor A3 [8]) [µM] | Activity [9] [%] | max activation [10] [%]
CCCCC#Cc1nc(N)c2ncn([C@H]3[C@H](O)[C@H](O)[C@@H]4C[C@@H]43)c2n1 | 0.065 | 29 | 0.0162 | 0.1 | 6.12 |  |  |  |  |  | 
CCCCC#Cc1nc(NCc2cccc(I)c2)c2ncn([C@H]3[C@H](O)[C@H](O)[C@@H]4C[C@@H]43)c2n1 | 0.026 | 48 | 0.012 | 2.53 | 7.88 | < 5 |  |  |  |  | 
CCCCC#Cc1nc(NCc2cccc(F)c2)c2ncn([C@H]3[C@H](O)[C@H](O)[C@@H]4C[C@@H]43)c2n1 | 0.043 | 21 | 0.016 |  | 3.17 |  | 27 |  |  |  | 
CCCCC#Cc1nc(NCc2cccc(Cl)c2)c2ncn([C@H]3[C@H](O)[C@H](O)[C@@H]4C[C@@H]43)c2n1 | 0.0107 | 19 | 0.0078 | 3.31 | 2.87 | < 5 |  |  |  |  | 
CCCCC#Cc1nc(NC2CCCC2)c2ncn([C@H]3[C@H](O)[C@H](O)[C@@H]4C[C@@H]43)c2n1 | 0.058 |  | 0.16 | 1.76 | > 50 |  |  | 1.58 |  |  | 
CCCCC#Cc1nc(NCc2cccc(Br)c2)c2ncn([C@H]3[C@H](O)[C@H](O)[C@@H]4C[C@@H]43)c2n1 | 0.059 | 38 | 0.0086 | 3.15 | 10.4 | < 5 |  |  |  |  | 

The next lines start with the values.

Ki (Adenosine receptor A3 [1]) [µM] | inhibition [2] [%] | Ki (Adenosine receptor A3 [3]) [µM] | Ki (Adenosine receptor A2a [4]) [µM] | IC50 [5] [µM] | Activity [6] [%] | inhibition (Adenosine receptor A2a [7]) [%] | Ki (Adenosine receptor A1) [µM] | EC50 (Adenosine receptor A3 [8]) [µM] | Activity [9] [%] | max activation [10] [%] | SMILES
0.039 |  | 0.0092 | 2.2 | 11.8 |  |  | 2.17 |  |  |  | CCCCC#Cc1nc(NC2CC2)c2ncn([C@H]3[C@H](O)[C@H](O)[C@@H]4C[C@@H]43)c2n1
0.176 | 31 | 0.0067 | 2.86 | 0.84 |  |  |  |  |  |  | CCCCC#Cc1nc(NCC)c2ncn([C@H]3[C@H](O)[C@H](O)[C@@H]4C[C@@H]43)c2n1
0.231 | 14 | 0.0049 | 7.49 | 0.83 |  |  |  | 0.0458 | 15.7 | 29.1 | CCCCC#Cc1nc(NC)c2ncn([C@H]3[C@H](O)[C@H](O)[C@@H]4C[C@@H]43)c2n1
